Data from ChEMBL document CHEMBL3272161, “Synthesis of prostaglandin synthetase substrate analogues. 2. (8Z,11Z,14Z)-15-Methyl-8,11,14-eicosatrienoic acid” (J Med Chem, 1977).
The source made the active and inactive calls. No cut-off for these calls is given here.

Tests used:
[1] = biological target: seed linoleate 13S-lipoxygenase-1 (Glycine max) (UniProt P08170); assay: Activity at soybean lipoxygenase assessed as oxygen consumption
Homo sapiens = species on record: Homo sapiens; assay: Activity at prostaglandin synthetase in ADP-induced human platelet rich plasma assessed as malondialdehyde formation up to 5 mM by spectrophotometric analysis
Method in brief: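 After ADP aggregation, PRP (compound salts added 2 min pre-ADP) was held a further 27 min at 37 °C unstirred. Samples were quenched in 20% trichloroacetic acid/0.6 M HCl and centrifuged. Supernatant was heated 15 min in boiling water with 0.12 M thiobarbiturate (Tris, pH 7.0), then read at A533. MDA = PRP minus PPP signal; recovery was 75-80%.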

Platelet = assay: Antiplatelet activity against human platelet rich plasma assessed as inhibition of ADP-induced platelet aggregation up to 5 mM incubated for 2 mins prior to ADP-challenge; assay type: functional
Method in brief: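 PRP came from citrated venous blood of aspirin-free human volunteers (200g, 20 min, RT), at 4-6 x 10^8 platelets/mL, with PPP as blank. Compound sodium salts, 50 mM in 0.1 M Na2CO3, were added as 0.01-0.05 mL to 0.5 mL of stirred PRP at 37 °C, 2 min before ADP. Aggregation was induced by 0.01 mL of 1 mM ADP and followed 2-3 min by aggregometer.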

Ovis aries [2] = species on record: Ovis aries; assay: Activity at cyclooxygenase in sheep seminal vesicles assessed as oxygen consumption in presence of hematin
Method in brief: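 Cyclooxygenase purified from seminal vesicles was supplemented with 0.5 uM hematin. Fatty acid came from a 9 mM heptane stock, dried under N2 just before use and resuspended in 0.1 M Tris-Cl pH 8.5 with 0.67 mM phenol. O2 uptake was read by oxygen electrode in 3-mL chambers. Arachidonic acid was run alongside as control substrate.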

Ovis aries [3] = species on record: Ovis aries; assay: Irreversible inactivation of cyclooxygenase-mediated cyclooxygenation of arachidonic acid in sheep seminal vesicles up to 12 mins
Method in brief: (§1)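 Cyclooxygenase O2-electrode assay was run with 0.5 uM hematin in Tris-Cl pH 8.5 with 0.67 mM phenol. Inhibitor was preincubated with enzyme for progressively longer periods, up to 12 min. Degree of inhibition was compared across preincubation times to test for irreversible inactivation.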

Ovis aries [4] = species on record: Ovis aries; assay: Reversible inhibition of cyclooxygenase in sheep seminal vesicles
Method in brief: as §1

[5] = Competitive inhibition of cyclooxygenase-mediated cyclooxygenation of arachidonic acid in sheep seminal vesicles by Dixon plot analysis; set-up: species or system Ovis aries
Method in brief: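 Seminal vesicle cyclooxygenase was used with 0.5 uM hematin in 0.1 M Tris-Cl pH 8.5 containing 0.67 mM phenol. Activity was followed as O2 consumption by oxygen electrode in 3-mL chambers, with arachidonic acid as substrate. Ki was derived by Dixon graphical method from eight assays.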

SMILES | Activity [1] | Activity (Homo sapiens) | inhibition (Platelet) | Activity (Ovis aries [2]) | Activity (Ovis aries [3]) | inhibition (Ovis aries [4]) | Ki [5]
CCCCC/C(C)=C\C/C=C\C/C=C\CCCCCCC(=O)O | Active | inactive | Active | inactive | inactive | Active | 2000 nM
CCCCC/C=C\C/C=C\C/C=C\C/C=C\CCCC(=O)O |  |  |  | Active |  |  | 
CCCCC/C=C\C/C=C\C/C=C\CCCCCCC(=O)O |  | Active | Active |  |  |  | 
